ChEMBL document CHEMBL1137515, “Alpha-diaminobutyric acid-linked hairpin polyamides” (Bioorg Med Chem, 2007)
Values belong to the compound of their own block, whether it stands above or below them.

Assays:
[1] = Binding affinity to pMFST TAGTGGT match site
In short: (§1)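 DNase I footprinting titrations on the 5′ end-labeled PCR product of the relevant plasmid (pMFST or pMFST2). DNA was equilibrated with polyamide or water (control) for 12–16 h at room temperature before DNase I cleavage. Binding isotherms gave equilibrium association constants (M−1), reported as the mean of three titrations.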

[2] = Binding affinity to pMFST TAGTCGT mismatch site B; in short: as §1
[3] = Binding affinity to pMFST ATATGGT mismatch site A; in short: as §1
[4] = Binding affinity to pMFST5 forward hairpin binding M site
In short: (§2)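 Quantitative DNase I footprinting on the 301 bp 5′ end-labeled PCR product of plasmid pMFST5, using 1 pM to 100 nM polyamide across 11 lanes. DNA was incubated with polyamide or water for 12–16 h at room temperature before DNase I digestion. Equilibrium association constants (M−1) from binding isotherms are the mean of three experiments.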

[5] = Binding affinity to pMFST5 slipped extended S site; in short: as §2
[6] = Binding affinity to pMFST5 overlapped extended O site; in short: as §2
[7] = Binding affinity to pMFST ATGGTCA match site; in short: as §1
[8] = Binding affinity to pMFST AACGACT mismatch site A; in short: as §1
[9] = Binding affinity to pMFST TAGCACA mismatch site B; in short: as §1
[10] = Binding affinity to pMFST2 TAGCTGT mismatch site B; in short: as §1
[11] = Binding affinity to pMFST2 TAGGTCT mismatch site A; in short: as §1
[12] = Binding affinity to pMFST2 TAGGTGT match site; in short: as §1

SMILES: CN(C)CCCNC(=O)CCNC(=O)c1cc(NC(=O)c2cc(NC(=O)c3cc(NC(=O)c4cc(NC(=O)[C@@H](CCN)NC(=O)c5nc(NC(=O)c6nc(NC(=O)CCNC(=O)c7nccn7C)cn6C)cn5C)cn4C)cn3C)cn2C)cn1C
Ka [1]: 8 10^8/M
Ka [2]: 6.2 10^7/M

SMILES: CN(C)CCCNC(=O)CCNC(=O)c1cc(NC(=O)c2cc(NC(=O)c3cc(NC(=O)c4cc(NC(=O)[C@H](N)CCNC(=O)c5nc(NC(=O)c6nc(NC(=O)CCNC(=O)c7nccn7C)cn6C)cn5C)cn4C)cn3C)cn2C)cn1C
Ka [1]: 4.3 10^10/M
Ka [2]: 6.2 10^9/M
Ka [3]: 9.9 10^8/M

SMILES: CN(C)CCCNC(=O)CCNC(=O)c1cc(NC(=O)c2cc(NC(=O)c3cc(NC(=O)c4cc(NC(=O)[C@@H](CCN)NC(=O)c5nc(NC(=O)c6cc(NC(=O)c7nc(NC(=O)c8nccn8C)cn7C)cn6C)cn5C)cn4C)cn3C)cn2C)cn1C
Ka [11]: 8.5 10^7/M
Ka [12]: 3 10^8/M

Other lines, results leading:

Ka [4]: 7 10^8/M
Ka [5]: 1.3 10^9/M
Ka [6]: 5.9 10^8/M
SMILES: CN(C)CCCNC(=O)CCNC(=O)c1cc(NC(=O)c2cc(NC(=O)c3cc(NC(=O)c4nc(NC(=O)CNC(=O)c5cc(NC(=O)c6cc(NC(=O)c7nc(NC(=O)c8nccn8C)cn7C)cn6C)cn5C)cn4C)cn3C)cn2C)cn1C

Ka [7]: 4.9 10^10/M
Ka ([8]; in the assay text read “mismatch site C” for “mismatch site A”): 1.8 10^10/M
Ka [9]: 3.9 10^8/M
SMILES: CN(C)CCCNC(=O)CCNC(=O)c1cc(NC(=O)c2cc(NC(=O)c3cc(NC(=O)c4nc(NC(=O)[C@H](N)CCNC(=O)c5cc(NC(=O)c6cc(NC(=O)c7nc(NC(=O)c8nccn8C)cn7C)cn6C)cn5C)cn4C)cn3C)cn2C)cn1C

Ka [10]: 1.1 10^9/M
Ka [11]: 1.1 10^10/M
Ka [12]: 4.4 10^10/M
SMILES: CN(C)CCCNC(=O)CCNC(=O)c1cc(NC(=O)c2cc(NC(=O)c3cc(NC(=O)c4cc(NC(=O)[C@H](N)CCNC(=O)c5nc(NC(=O)c6cc(NC(=O)c7nc(NC(=O)c8nccn8C)cn7C)cn6C)cn5C)cn4C)cn3C)cn2C)cn1C

Ka [4]: 9.8 10^9/M
Ka [7]: 4.4 10^9/M
Ka [8]: 1.5 10^8/M
Ka [6]: 4.7 10^9/M
SMILES: CN(C)CCCNC(=O)CCNC(=O)c1cc(NC(=O)c2cc(NC(=O)c3cc(NC(=O)c4nc(NC(=O)[C@@H](CCN)NC(=O)c5cc(NC(=O)c6cc(NC(=O)c7nc(NC(=O)c8nccn8C)cn7C)cn6C)cn5C)cn4C)cn3C)cn2C)cn1C
